Data on 23 molecules can be found in ChEMBL document CHEMBL1150300, “Synthesis of 5-chloro-N-aryl-1H-indole-2-carboxamide derivatives as inhibitors of human liver glycogen phosphorylase a” (Bioorg Med Chem, 2008).

What is called IC50 is the point on the concentration scale where inhibition reaches its midpoint.

Where only a bound is given, the exact number is not on record here.

The first assay has as its target T1, Glycogen phosphorylase, liver form (Homo sapiens, UniProt P06737).
T1 sequence (P06737 whole entry): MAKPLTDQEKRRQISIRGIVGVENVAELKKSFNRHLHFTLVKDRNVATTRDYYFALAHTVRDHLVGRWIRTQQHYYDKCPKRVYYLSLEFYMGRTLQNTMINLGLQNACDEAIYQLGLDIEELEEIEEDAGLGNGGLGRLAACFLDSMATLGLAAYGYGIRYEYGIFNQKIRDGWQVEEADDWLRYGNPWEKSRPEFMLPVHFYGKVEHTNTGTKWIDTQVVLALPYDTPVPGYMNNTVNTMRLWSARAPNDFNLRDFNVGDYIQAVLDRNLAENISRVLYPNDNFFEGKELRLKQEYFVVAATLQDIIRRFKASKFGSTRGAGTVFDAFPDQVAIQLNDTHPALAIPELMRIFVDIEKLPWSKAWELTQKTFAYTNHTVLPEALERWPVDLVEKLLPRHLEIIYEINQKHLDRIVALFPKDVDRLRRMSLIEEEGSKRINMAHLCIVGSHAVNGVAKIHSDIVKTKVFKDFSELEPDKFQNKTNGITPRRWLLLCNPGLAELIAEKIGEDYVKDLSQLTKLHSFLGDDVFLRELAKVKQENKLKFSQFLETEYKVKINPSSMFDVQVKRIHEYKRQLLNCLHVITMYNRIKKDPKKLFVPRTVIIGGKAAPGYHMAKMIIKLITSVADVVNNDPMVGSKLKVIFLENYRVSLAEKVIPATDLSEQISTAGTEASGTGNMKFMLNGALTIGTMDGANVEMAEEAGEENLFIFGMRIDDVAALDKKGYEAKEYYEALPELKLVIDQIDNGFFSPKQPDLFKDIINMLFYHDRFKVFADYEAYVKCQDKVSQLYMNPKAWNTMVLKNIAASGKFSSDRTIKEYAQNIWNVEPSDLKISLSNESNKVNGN
Briefly: Inhibition of human liver glycogen phosphorylase a.
For the molecule `Nc1cc(NC(=O)c2cc3cc(Cl)ccc3[nH]2)ccc1C(O)CO` (configuration not stated), the IC50 is 1.7 µM.

In the case of `O=C(Nc1ccc(C(O)CO)c(-c2ccccc2)c1)c1cc2cc(Cl)ccc2[nH]1` (configuration not stated), it took 7.4 µM to reach half-maximal inhibition (IC50). The same measure, in the same setting: with `COCC(O)c1ccc(NC(=O)c2cc3cc(Cl)ccc3[nH]2)cc1` (configuration not stated) the figure was 3.6 µM; with `O=C(Nc1ccc(CCCO)cc1)c1cc2cc(Cl)ccc2[nH]1`, more than 10 µM; with `O=C(Nc1ccc(CCO)cc1)c1cc2cc(Cl)ccc2[nH]1`, 1.2 µM. On the same count and under the same terms, the value for `O=C(Nc1ccc(C(O)CO)nc1)c1cc2cc(Cl)ccc2[nH]1` (configuration not stated) was 4.4 µM. `O=C(Nc1cnc(C(O)CO)cn1)c1cc2cc(Cl)ccc2[nH]1` (configuration not stated) yielded an IC50 of 0.44 µM. On the same count and under the same terms, with `O=C(Nc1ccc(C(O)CO)c(F)c1)c1cc2cc(Cl)ccc2[nH]1` (configuration not stated) the figure was 0.34 µM; with `O=C(Nc1ccc(C(O)CO)cc1)c1cc2cc(Cl)ccc2[nH]1` (configuration not stated), 0.9 µM.

`O=C(Nc1ccc(C(O)CO)c([N+](=O)[O-])c1)c1cc2cc(Cl)ccc2[nH]1` (configuration not stated) yielded an IC50 of 2.1 µM. On the same count and under the same terms, with `O=C(Nc1ccc(CO)cc1)c1cc2cc(Cl)ccc2[nH]1` the figure was 1.6 µM. Consider `O=C(Nc1ccccc1CCO)c1cc2cc(Cl)ccc2[nH]1`, for which the half-maximal inhibitory concentration (IC50) was more than 10 µM. Same read-out and setting: with `Cc1cc(C(O)CO)ccc1NC(=O)c1cc2cc(Cl)ccc2[nH]1` (configuration not stated) the figure was 2.6 µM. Regarding `CC(C)(O)C(O)c1ccc(NC(=O)c2cc3cc(Cl)ccc3[nH]2)cc1` (configuration not stated), the IC50 is more than 10 µM. Still for that read-out and setting: the value for `O=C(Nc1ccc(C(CO)CO)cc1)c1cc2cc(Cl)ccc2[nH]1` was 5.8 µM; that for `O=C(Nc1ncc(C(O)CO)s1)c1cc2cc(Cl)ccc2[nH]1` (configuration not stated) was 3.1 µM; that for `O=C(Nc1nc(C(O)CO)cs1)c1cc2cc(Cl)ccc2[nH]1` (configuration not stated) was more than 10 µM. Still for that read-out and setting: the value for `O=C(Nc1ccc(C(O)CO)cc1F)c1cc2cc(Cl)ccc2[nH]1` (configuration not stated) was 0.42 µM.

`COc1cc(NC(=O)c2cc3cc(Cl)ccc3[nH]2)ccc1C(O)CO` (configuration not stated) gave an IC50 of 2.5 µM.

Consider `O=C(Nc1cccc(CCO)c1)c1cc2cc(Cl)ccc2[nH]1`, for which 6.2 µM corresponded to half-maximal inhibition (IC50).

With `O=C(Nc1ccc(C(O)CO)cc1Cl)c1cc2cc(Cl)ccc2[nH]1` (configuration not stated), the IC50 was determined as 1.1 µM.

`O=C(Nc1ccc(C(O)CO)cn1)c1cc2cc(Cl)ccc2[nH]1` (configuration not stated): half-maximal inhibition (IC50) was put at 0.25 µM.

The next assay deals with Mus musculus. Nature of the assay: Hypoglycemic activity against C57BL/KsJ db/db mouse assessed as reduction of blood glucose at 30 mg/kg, po after 2 hrs relative to control. In kind it is functional. Further details: scale not given: the % may be the effect or the level left. Summed up:
(§1)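 Male C57BL/KsJ db/db mice, 6 weeks old, on commercial diet, grouped (n = 6) to uniform blood glucose and body weight; non-fasted pre-dose glucose measured next day. Single oral dose at 10 mL/kg; blood glucose measured at 2 h. Activity given as percentage decrease versus vehicle-treated controls, significance by unpaired t-test on mean glucose.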
Take `O=C(Nc1ccc(C(O)CO)cn1)c1cc2cc(Cl)ccc2[nH]1` (configuration not stated): the Activity is on record as 13%.

The next assay relates to Hepatocyte. Briefly: Inhibition of glucagon-induced glycogenolysis in Sprague-Dawley rat hepatocytes. The format is functional, cell-based. Summed up:
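Hepatocytes from fed male Sprague-Dawley rats (150–200 g), viability >85%, plated on collagen at 2.5 × 10⁵ cells/well. Washed cells incubated 30 min at 37 °C in glucose-free/calcium-free Hanks buffer with 0.1% DMSO and inhibitor at 0.1–10 µM, with or without 10 nM glucagon. Medium glucose read by glucose oxidase/peroxidase; IC50 by logistic regression.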
Turning to `O=C(N[C@@H](Cc1ccc(F)cc1)C(=O)N1CCC(O)CC1)c1cc2cc(Cl)ccc2[nH]1`, 1.7 µM corresponded to half-maximal inhibition (IC50).

The molecule `O=C(Nc1ccc(C(O)CO)cn1)c1cc2cc(Cl)ccc2[nH]1` (configuration not stated) had an IC50 of 0.62 µM.

The next assay concerns Mus musculus. Nature of the assay: Hypoglycemic activity against C57BL/KsJ db/db mouse assessed as reduction of blood glucose at 50 mg/kg, po after 2 hrs relative to control. The format is functional. Set-up: scale not given: the % may be the effect or the level left. Summed up: as §1
Consider `O=C(N[C@@H](Cc1ccc(F)cc1)C(=O)N1CCC(O)CC1)c1cc2cc(Cl)ccc2[nH]1`, for which the Activity turned out to be 20%. Same read-out and setting: with `O=C(Nc1ccc(C(O)CO)cn1)c1cc2cc(Cl)ccc2[nH]1` (configuration not stated) the figure was 26%.
